{"source": "ChEMBL document CHEMBL1212703", "about": "“Identification of RIP1 kinase as a specific cellular target of necrostatins” (Nat Chem Biol, 2008)", "key": {"[1]": {"biological_target": "Receptor-interacting serine/threonine-protein kinase 2 (Homo sapiens) (UniProt O43353)", "sequence (O43353 whole entry)": "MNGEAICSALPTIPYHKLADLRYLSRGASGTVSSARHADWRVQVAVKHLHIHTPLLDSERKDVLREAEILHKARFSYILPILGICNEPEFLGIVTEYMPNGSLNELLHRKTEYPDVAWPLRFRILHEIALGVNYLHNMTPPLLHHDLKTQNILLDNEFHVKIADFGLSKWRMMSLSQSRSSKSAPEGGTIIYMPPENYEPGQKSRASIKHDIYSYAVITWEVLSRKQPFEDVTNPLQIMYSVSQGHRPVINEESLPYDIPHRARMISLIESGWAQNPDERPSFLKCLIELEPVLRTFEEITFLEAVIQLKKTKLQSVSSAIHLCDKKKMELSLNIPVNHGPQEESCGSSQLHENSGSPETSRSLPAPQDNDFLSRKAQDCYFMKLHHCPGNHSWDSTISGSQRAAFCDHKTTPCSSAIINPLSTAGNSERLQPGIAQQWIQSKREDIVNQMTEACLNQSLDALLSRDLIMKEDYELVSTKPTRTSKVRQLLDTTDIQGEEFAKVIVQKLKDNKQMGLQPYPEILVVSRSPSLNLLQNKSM", "assay": "Inhibition of human RIP2 autophosphorylation expressed in HEK293T cells", "type": "cell-based", "conditions": "HEK-293T", "procedure,_shortened": "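Myc-tagged RIP2 was transiently expressed in 293T cells, immunoprecipitated with anti-Myc antibody (clone 9E10), and used in an in vitro autophosphorylation kinase reaction with compound at the indicated concentrations, with DMSO as the vehicle.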"}, "[2]": {"test_system": "T1, Receptor-interacting serine/threonine-protein kinase 1 (Homo sapiens), Q13546 [K45M]", "T1 sequence (whole entry)": "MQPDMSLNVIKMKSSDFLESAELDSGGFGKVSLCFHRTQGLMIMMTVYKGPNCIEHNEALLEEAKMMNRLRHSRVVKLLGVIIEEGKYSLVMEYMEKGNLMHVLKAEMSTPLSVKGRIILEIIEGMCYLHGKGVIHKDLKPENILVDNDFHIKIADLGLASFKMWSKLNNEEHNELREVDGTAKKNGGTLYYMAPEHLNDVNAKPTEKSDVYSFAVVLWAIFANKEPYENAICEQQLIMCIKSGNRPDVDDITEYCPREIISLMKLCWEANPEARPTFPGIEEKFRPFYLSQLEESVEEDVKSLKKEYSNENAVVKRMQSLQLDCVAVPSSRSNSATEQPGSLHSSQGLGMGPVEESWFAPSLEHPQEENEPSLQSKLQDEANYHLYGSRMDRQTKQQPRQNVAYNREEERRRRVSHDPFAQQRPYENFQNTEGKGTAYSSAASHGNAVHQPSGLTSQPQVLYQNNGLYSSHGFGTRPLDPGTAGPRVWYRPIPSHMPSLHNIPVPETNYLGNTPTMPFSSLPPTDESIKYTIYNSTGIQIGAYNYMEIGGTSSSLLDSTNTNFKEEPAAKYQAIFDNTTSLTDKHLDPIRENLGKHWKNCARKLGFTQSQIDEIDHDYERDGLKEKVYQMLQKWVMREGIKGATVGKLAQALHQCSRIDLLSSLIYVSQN", "assay": "Inhibition of human RIP1 K45M mutant autophosphorylation expressed in Sf9 cells"}, "[3]": {"biological_target": "T2, Heat shock protein HSP90 (Homo sapiens) (UniProt P07900+P08238)", "assay": "Inhibition of to HSP90 in FADD deficient human Jurkat cells assessed as RIP protein degradation at 30 uM by Western blot", "type": "cell-based", "procedure,_shortened": "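FADD-deficient Jurkat cells exposed to 30 µM compound for 16 hr; RIP1 levels then assessed by western blot against anti-RIP1, with tubulin as loading control.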"}, "HEK-293T [4]": {"test_system": "HEK-293T", "assay": "Inhibition of TNF-alpha-induced NF-kappaB activation expressed in HEK293T cells at 30 uM by luciferase reporter gene assay", "type": "cell-based", "procedure,_shortened": "(§1)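 293T cells, 1.2*10^6/well, cotransfected with pNFkB-Luc and pRSV-β-galactosidase control; 48 h later stimulated with 10 ng ml-1 human TNFα for 4 h with 30 µM compound. Luciferase (Bright-Glo) normalized to β-gal activity (ONPG, 30 °C, A420). Results expressed as fold over unstimulated cells; s.d. shown.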"}, "[5]": {"test_system": "T1, Receptor-interacting serine/threonine-protein kinase 1 (Homo sapiens), Q13546 [K45M]", "assay": "Inhibition of human RIP1 K45M mutant autophosphorylation expressed in FADD deficient human Jurkat cells at 10 to 30 uM", "type": "cell-based"}, "[6]": {"biological_target": "T2, Heat shock protein HSP90 (Homo sapiens)", "assay": "Inhibition of FITC-geldanamycin binding to HSP90 in human Jurkat cell lysates at 30 uM by fluorimetric assay", "type": "cell-free"}, "Jurkat [7]": {"test_system": "Jurkat", "assay": "Inhibition of TNF-alpha-induced NF-kappaB activation expressed in FADD deficient human Jurkat cells at 30 uM by luciferase reporter gene assay", "type": "cell-based", "procedure,_shortened": "(§2)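 FADD-deficient Jurkat cells carrying a lentiviral NF-kB luciferase reporter, 2*10^4 cells/well, stimulated with 10 ng ml-1 human TNFα for 4 h with 30 µM compound. Luminescence read by Bright-Glo. Values given as fold luciferase increase over unstimulated cells; s.d. shown.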"}, "[8]": {"test_system": "T1, Receptor-interacting serine/threonine-protein kinase 1 (Homo sapiens), Q13546 [K45M]", "assay": "Inhibition of human RIP1 K45M mutant autophosphorylation expressed in HEK293T cells", "type": "cell-based", "conditions": "HEK-293T"}, "Jurkat [9]": {"test_system": "Jurkat", "assay": "Inhibition of cellular necroptosis in TNFalpha treated FADD deficient human Jurkat cells", "type": "functional, cell-based"}, "[10]": {"biological_target": "T3, Receptor-interacting serine/threonine-protein kinase 1 (Homo sapiens) (UniProt Q13546)", "T3 sequence (whole entry)": "T1 sequence (whole entry) with M45K", "assay": "(§3) Inhibition of endogenous RIP1 autophosphorylation in human Jurkat cells", "type": "cell-based", "procedure,_shortened": "(§4)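 RIP1 immunoprecipitated from Jurkat cells and autophosphorylated in vitro across a titration of compound. Autophosphorylation quantified by phosphorimager; EC50 derived by nonlinear regression curve fitting. An aliquot of each reaction was blotted for RIP1 to check protein input.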"}, "[11]": {"test_system": "T4, Receptor-interacting serine/threonine-protein kinase 1 (Homo sapiens), Q13546 [S161E]", "T4 sequence (whole entry)": "T1 sequence (whole entry) with M45K, S161E", "assay": "Inhibition of human RIP1 S161E mutant autophosphorylation expressed in HEK293T cells at 10 to 30 uM", "type": "cell-based", "conditions": "HEK-293T"}, "Jurkat [12]": {"test_system": "Jurkat", "assay": "Inhibition of cellular necroptosis in TNFalpha treated […] human Jurkat cells expressing RIP1 S161E mutant at 30 uM", "type": "functional, cell-based"}, "Jurkat [13]": {"test_system": "Jurkat", "assay": "Inhibition of cellular necroptosis in TNFalpha treated FADD and RIP1 deficient human Jurkat cells at 30 uM", "type": "functional, cell-based"}, "[14]": {"biological_target": "Receptor-interacting serine/threonine-protein kinase 3 (Homo sapiens) (UniProt Q9Y572)", "sequence (Q9Y572 whole entry, looked up)": "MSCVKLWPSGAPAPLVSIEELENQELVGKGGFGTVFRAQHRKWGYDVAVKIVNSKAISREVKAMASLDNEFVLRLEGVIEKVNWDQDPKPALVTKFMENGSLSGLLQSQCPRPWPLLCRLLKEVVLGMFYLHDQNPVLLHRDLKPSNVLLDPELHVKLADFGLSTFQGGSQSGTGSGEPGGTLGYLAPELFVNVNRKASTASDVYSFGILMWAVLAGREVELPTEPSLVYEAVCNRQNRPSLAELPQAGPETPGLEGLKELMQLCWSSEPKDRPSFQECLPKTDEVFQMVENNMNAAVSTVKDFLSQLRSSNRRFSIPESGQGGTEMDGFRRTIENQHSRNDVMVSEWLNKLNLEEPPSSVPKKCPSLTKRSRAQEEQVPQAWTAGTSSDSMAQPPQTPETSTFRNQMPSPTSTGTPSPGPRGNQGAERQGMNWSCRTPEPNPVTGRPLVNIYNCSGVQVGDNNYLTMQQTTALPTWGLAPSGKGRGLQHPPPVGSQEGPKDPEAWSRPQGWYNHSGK", "assay": "Inhibition of human RIP3 autophosphorylation expressed in HEK293T cells", "type": "cell-based", "conditions": "HEK-293T"}, "[15]": {"biological_target": "T5, Receptor-interacting serine/threonine-protein kinase 1 (Homo sapiens, UniProt Q13546)", "T5 sequence (Q13546 whole entry)": "T1 sequence (whole entry) with M45K", "assay": "as §3", "type": "cell-based", "procedure,_shortened": "as §4"}, "[16]": {"test_system": "T4, Receptor-interacting serine/threonine-protein kinase 1 (Homo sapiens), Q13546 [S161E]", "conditions": "HEK-293T, 100 uM"}, "Jurkat [17]": {"test_system": "Jurkat", "assay": "Inhibition of cellular necroptosis in TNFalpha treated […] human Jurkat cells expressing RIP1 F162E mutant at 30 uM", "type": "functional, cell-based"}, "[18]": {"test_system": "T1, Receptor-interacting serine/threonine-protein kinase 1 (Homo sapiens), Q13546 [K45M]", "assay": "Inhibition of human RIP1 K45M mutant autophosphorylation expressed in Sf9 cells at 10 to 30 uM"}, "Jurkat [19]": {"test_system": "Jurkat", "assay": "Inhibition of TNF-alpha-induced NF-kappaB activation expressed in FADD deficient human Jurkat cells by luciferase reporter gene assay", "type": "cell-based", "procedure,_shortened": "as §2"}, "HEK-293T [20]": {"test_system": "HEK-293T", "assay": "Inhibition of TNF-alpha-induced NF-kappaB activation expressed in HEK293T cells by luciferase reporter gene assay", "type": "cell-based", "procedure,_shortened": "as §1"}}, "note": "Residue numbers refer to the chain shown, from its start. Activity calls are given as the source filed them. The rule behind the calls is not given here. Peptide text beside a SMILES is read from it. * marks the point of attachment. Cbz = O=C(OCc1ccccc1)*; CH2F = FC*"}
{"smiles": "O=[N+]([O-])c1ccc(-c2nc(-c3ccc(F)cc3)c(-c3ccncc3)[nH]2)cc1", "values": [{"measurement": "inhibition", "setting": "[1]", "result": "Active"}]}
{"smiles": "COc1ccc(-n2c(SCC#N)nc3sc4c(c3c2=O)CCCC4)cc1", "values": [{"measurement": "inhibition", "setting": "[2]", "result": "inactive"}, {"measurement": "inhibition", "setting": "[3]", "result": "inactive"}, {"measurement": "inhibition", "setting": "HEK-293T [4]", "result": "inactive"}, {"measurement": "inhibition", "setting": "[5]", "result": "Active"}, {"measurement": "inhibition", "setting": "[6]", "result": "inactive"}, {"measurement": "inhibition", "setting": "Jurkat [7]", "result": "inactive"}, {"measurement": "inhibition", "setting": "[8]", "result": "Active"}]}
{"smiles": "O=C1NC(=S)NC1Cc1c[nH]c2ccccc12", "note": "(stereo not drawn)", "values": [{"measurement": "inhibition", "setting": "[2]", "result": "inactive"}, {"measurement": "EC50", "setting": "Jurkat [9]", "result": "> 100", "unit": "µM"}, {"measurement": "inhibition", "setting": "[10]", "result": "inactive"}, {"measurement": "inhibition", "setting": "[8]", "result": "inactive"}]}
{"smiles": "N#CCSc1nc2sc3c(c2c(=O)n1-c1ccccc1)CCCC3", "values": [{"measurement": "EC50", "setting": "Jurkat [9]", "result": "> 100", "unit": "µM"}, {"measurement": "inhibition", "setting": "[8]", "result": "inactive"}]}
{"smiles": "COc1ccc([C@H]2[C@H]3CCc4ccccc4C3=NN2C(C)=O)cc1", "values": [{"measurement": "inhibition", "setting": "[2]", "result": "Active"}, {"measurement": "inhibition", "setting": "[3]", "result": "inactive"}, {"measurement": "EC50", "setting": "Jurkat [9]", "result": 0.29, "unit": "µM"}, {"measurement": "inhibition", "setting": "HEK-293T [4]", "result": "inactive"}, {"measurement": "inhibition", "setting": "[5]", "result": "Active"}, {"measurement": "inhibition", "setting": "[6]", "result": "inactive"}, {"measurement": "inhibition", "setting": "[11]", "result": "Active"}, {"measurement": "inhibition", "setting": "Jurkat [12]", "result": "Active"}, {"measurement": "inhibition", "setting": "Jurkat [7]", "result": "inactive"}, {"measurement": "inhibition", "setting": "[8]", "result": "Active"}]}
{"smiles": "CN1C(=O)NC(Cc2c[nH]c3ccccc23)C1=O", "note": "(stereo not drawn)", "values": [{"measurement": "inhibition", "setting": "[8]", "result": "Active"}]}
{"smiles": "C[C@@H]1C[C@@H]([C@H](O)CC2CC(=O)NC(=O)C2)C(=O)[C@@H](C)C1", "values": [{"measurement": "inhibition", "setting": "Jurkat [13]", "result": "inactive"}]}
{"smiles": "CN1C(=O)C(Cc2c[nH]c3ccccc23)NC1=S", "note": "(stereo not drawn) [NECROSTATIN]", "values": [{"measurement": "inhibition", "setting": "[1]", "result": "inactive"}, {"measurement": "inhibition", "setting": "[2]", "result": "Active"}, {"measurement": "inhibition", "setting": "[3]", "result": "inactive"}, {"measurement": "inhibition", "setting": "[14]", "result": "inactive"}, {"measurement": "inhibition", "setting": "HEK-293T [4]", "result": "inactive"}, {"measurement": "inhibition", "setting": "[6]", "result": "inactive"}, {"measurement": "inhibition", "setting": "Jurkat [12]", "result": "inactive"}, {"measurement": "EC50", "setting": "[15]", "result": 0.182, "unit": "µM"}, {"measurement": "inhibition", "setting": "Jurkat [7]", "result": "inactive"}, {"measurement": "inhibition", "setting": "[8]", "result": "Dose-dependent effect"}, {"measurement": "inhibition", "setting": "[16]", "result": "inactive"}, {"measurement": "inhibition", "setting": "Jurkat [17]", "result": "inactive"}]}
{"smiles": "CN1C(=O)C(Cc2cn(C)c3ccccc23)NC1=S", "note": "(stereo not drawn)", "values": [{"measurement": "EC50", "setting": "Jurkat [9]", "result": 33, "unit": "µM"}, {"measurement": "inhibition", "setting": "[8]", "result": "inactive"}]}
{"smiles": "CN1C(=O)C(C)(Cc2c[nH]c3ccccc23)NC1=S", "note": "(stereo not drawn)", "values": [{"measurement": "EC50", "setting": "Jurkat [9]", "result": "> 100", "unit": "µM"}, {"measurement": "inhibition", "setting": "[8]", "result": "inactive"}]}
{"smiles": "CN1CC(Cc2c[nH]c3c(Cl)cccc23)NC1=O", "note": "(stereo not drawn)", "values": [{"measurement": "EC50", "setting": "Jurkat [9]", "result": "> 100", "unit": "µM"}]}
{"smiles": "COC1=C2C[C@@H](C)C[C@H](OC)[C@H](O)[C@@H](C)/C=C(\\C)[C@H](OC(N)=O)[C@@H](OC)/C=C\\C=C(/C)C(=O)NC(=CC1=O)C2=O", "values": [{"measurement": "inhibition", "setting": "[18]", "result": "inactive"}, {"measurement": "inhibition", "setting": "[5]", "result": "inactive"}, {"measurement": "inhibition", "setting": "Jurkat [19]", "result": "Active"}, {"measurement": "inhibition", "setting": "HEK-293T [20]", "result": "Active"}]}
{"smiles": "COC(=O)C[C@H](NC(=O)[C@H](C)NC(=O)[C@@H](NC(=O)OCc1ccccc1)C(C)C)C(=O)CF", "note": "(Cbz-Val-Ala-Asp(OMe)-CH2F)", "values": [{"measurement": "inhibition", "setting": "Jurkat [13]", "result": "inactive"}]}
{"smiles": "COc1ccc([C@H]2[C@H]3CCc4c(OC)cccc4C3=NN2C(C)=O)cc1", "values": [{"measurement": "EC50", "setting": "Jurkat [9]", "result": "> 100", "unit": "µM"}, {"measurement": "inhibition", "setting": "[8]", "result": "inactive"}]}
{"smiles": "CN1C(=O)C(Cc2c[nH]c3c(Cl)cccc23)NC1=S", "note": "(stereo not drawn)", "values": [{"measurement": "inhibition", "setting": "[8]", "result": "Active"}]}
{"smiles": "CN1C(=O)C(Cc2c[nH]c3ccccc23)N(C)C1=S", "note": "(stereo not drawn)", "values": [{"measurement": "EC50", "setting": "Jurkat [9]", "result": 78, "unit": "µM"}, {"measurement": "inhibition", "setting": "[8]", "result": "inactive"}]}
